NR2E3 ag-1: inhibitors of NR2E3-RetCOR corepressor binding, primary screen, NR2E3 agonist project, biochemical, TR-FRET, GST-NR2E3, biotin-RetCOR; actives 0.12% (n = 320,000); inhibition of corepressor binding, % at 4.78 µM; 1536-well;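 active = percent inhibition above the cutoff of mean plus 3 SD of all tested compounds, set per screening campaign, cut at about 20% in these data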;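 note: 0% = DMSO wells and 100% = biotin wells as full block of FRET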
Target sequence (Q9Y5X4 whole entry, looked up): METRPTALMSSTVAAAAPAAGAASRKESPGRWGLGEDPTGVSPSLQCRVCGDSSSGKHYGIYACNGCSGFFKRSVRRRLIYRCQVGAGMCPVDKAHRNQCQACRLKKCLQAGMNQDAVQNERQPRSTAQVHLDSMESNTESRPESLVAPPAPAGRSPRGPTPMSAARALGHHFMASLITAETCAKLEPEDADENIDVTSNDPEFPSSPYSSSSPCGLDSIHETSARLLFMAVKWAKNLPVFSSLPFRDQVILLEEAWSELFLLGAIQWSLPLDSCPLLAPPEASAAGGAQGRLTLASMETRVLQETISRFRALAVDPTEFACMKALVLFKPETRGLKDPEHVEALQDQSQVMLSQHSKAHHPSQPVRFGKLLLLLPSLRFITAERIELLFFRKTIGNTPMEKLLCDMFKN
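Test system – NR2E3–RetCOR corepressor complex · Quantity – NR2E3 fusion 1.35 nM · Buffer or medium – Tris pH 7.5 · Incubation – Compound–protein incubation for 5 h at 4 °C · Technique – TR-FRET, Eu(K)-anti-GST donor, streptavidin-D2 acceptor, ex 340, em 617/671 nm · Evaluation – percent inhibition of 671/617 nm emission ratio versus biotin and DMSO controls · Plate – 1536-well format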
Rev-erbA mod: modulators of Rev-erb alpha DNA binding, primary screen, biochemical, FITC-DNA, fluorescence polarization, uHTS | Rev-erbα–FITC-DNA binding, 90 min | Nuclear receptor subfamily 1 group D member 1 (Homo sapiens), P20393 | actives 0.79% (n = 370,000) | activity, % at 10 µM;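 active = activity above about 14%, limit read from the data; passing the limit was not always enough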;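 note: 0% = DMSO wells with 35 nM protein and 100% = DMSO wells with 750 nM protein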
PG9 binder: binders of HIV-1 gp120 antibody PG9, primary screen, biochemical, TR-FRET; HIV-1 gp120 / PG9 antibody interaction; AID 624416, 2012; TR-FRET gp120-PG9 antibody binding; inhibition, % at 6.7 µM; actives 0.43% (n = 360,000); in the data active = inhibition above about 8.5%
Neddyl block: inhibitors of cullin neddylation, primary screen, biochemical, TR-FRET, uHTS, NAE and Ubc12; actives 0.58% (n = 360,000); AID 651699, 2012; NEDD8-conjugating enzyme Ubc12 (Homo sapiens) + NEDD8-activating enzyme E1 regulatory …; calls only at 25 µM; in the data active = inhibition above about 36%
NR2E3 ag-2: NR2E3 agonists in two-hybrid cells, primary screen, cell-based, luminescence, CHO-S, Gal4-NCOR/VP16-NR2E3; Photoreceptor-specific nuclear receptor (Homo sapiens), Q9Y5X4; luciferase; inhibition of corepressor binding, % at 3.98 µM; actives 0.35% (n = 360,000); AID 602229, 2012;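 active = inhibition above the mean of all tested compounds plus 3 SD, cut at about 70% in these data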;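 note: 0% = DMSO with NR2E3 transfected cells and 100% = cells lacking NR2E3 construct; higher means lower luciferase signal from less NR2E3 corepressor binding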
Neddyl inh conf: blockade of NEDD8 conjugation to cullin – biochemical, TR-FRET, single concentration, confirmation. shares compounds with Neddyl block. TR-FRET cullin neddylation biochemical assay. calls only at 25 µM. actives 13% (n = 1,800). AID 652217, 2013; in the data active = inhibition above about 40%;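 note: neddylation substrate is the cullin 1 ring ligase complex with SKP2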
Starred values were filed as active, the others as inactive; i = inactive; . = not tested or not shown; + = active, no number. A selection: hits, their analogues and other compounds. The true share with any hit is near 2%.

SMILES	NR2E3 ag-1	Rev-erbA mod	PG9 binder	Neddyl block	NR2E3 ag-2	Neddyl inh conf
COc1ccc(CN2C/C(=C/c3ccc(C)cc3)N3C(=O)C[C@@H](c4ccccc4)N=C23)c(OC)c1	.	2	.	.	.	.
COc1ccc(-c2c(C(=O)c3ccccc3)[nH]c(N)c2C(=O)NCCc2c[nH]c3ccccc23)cc1	.	8	-1	.	.	.
CC(C)NC(=O)CN(Cc1ccc(F)cc1)C(=O)CCC(=O)Nc1nccs1	0	-1	-2	i	-25	.
CCOC(=O)C1=C(C)NC(C)=C(C(=O)OCC)C1C(=O)OCC(=O)NC1CCCCC1	.	7	-2	+	17	i
Cc1ccc(C(=O)N2c3ccccc3N=C(c3ccccc3)C2C(=O)NC(C)C)cc1 (stereo not given)	.	-1	-1	i	.	.
CC(C(=O)NCC1CCCO1)N(C(=O)c1snc(C(N)=O)c1N)c1cccc(F)c1 (stereo not given)	2	-6	2	+	-11	.
COc1ccc(-c2cc(C(F)(F)F)c(C#N)c(SCC(=O)O)n2)cc1	0	0	-1	i	-15	.
O=c1c2ccccc2nc2n1CCCN2	5	0	-1	+	22	.
COc1ccc(C(=O)N2CCc3ccc(NC(=O)c4ccccn4)cc3C2)cc1F	.	-3	-1	i	-35	.
COc1ccc(-n2cc(CNCc3cnc4ccccn34)c(-c3cccc(F)c3)n2)cc1	-4	6	2	+	-22	.
CC(C)Cc1ccc(CN2CCCC(NC(=O)c3cnc4ccccn4c3=O)C2)cc1 (stereo not given)	0	-6	-2	.	-6	.
COc1ccc(/C=N/NC(=O)c2ccc(O)cc2O)cc1CSc1ccccn1	-2	-4	0	+	-19	i
CSc1nc(N)c2c(n1)N(C)C=NS2(=O)=O	.	-5	0	i	-23	.
O=C(Nc1ccc2nc(-c3ccccc3)oc2c1)c1ccco1	0	4	-1	+	-99	i
CC(=O)Nc1cccc2c1C(=O)NC2=O	0	5	-1	+	-5	+
Cc1ccc(CNC(=O)Cn2nnc(C(=O)Nc3cccc(C)c3C)c2N)cc1	2	-3	3	i	-43	.
N#CC1=C2CCCCC2(O)NC1=O (stereo not given)	.	-2	-1	i	-9	.
Cc1c(-c2nc(-c3ccc(C(F)(F)F)cc3)no2)n(C)oc1=O	2	3	0	+	-60	i
COc1ccc(/C=N/NC(=O)c2cc3cc(OC)c(OC)cc3[nH]2)cc1	3	0	-2	+	-13	i
O=C1CS/C(=N\N=C\c2ccco2)N1c1ccccc1	-6	-12	-4	+	-6	i
O=C(NC1CCCCN(Cc2ccc(OC(F)(F)F)cc2)C1=O)c1cccc(C(F)(F)F)c1 (stereo not given)	.	-4	.	.	.	.
COc1ccc2oc(=O)c(-c3nc4ccccc4o3)cc2c1	-1	-6	1	+	-104	+
Cc1ccc2nsnc2c1S(=O)(=O)N(Cc1ccco1)Cc1cc2ccc(C)c(C)c2[nH]c1=O	.	-5	3	i	-1	.
CCCC(CNC(C)=O)(C1=CCCCC1)c1ccccc1 (stereo not given)	.	5	1	i	0	.
O=c1[nH]c2ccccc2nc1-c1ccccc1	2	0	0	+	-38	+
SMILES	NR2E3 ag-1	Rev-erbA mod	PG9 binder	Neddyl block	NR2E3 ag-2	Neddyl inh conf
CCN(CC)CCOC(=O)c1cccc2c1-c1ccccc1C2O (stereo not given)	1	5	0	+	18	i
Cc1cc2nc(-c3ccccc3)c(CC(C)(C)C)n2c(C)c1Br	.	5	-3	i	-9	.
c1ccc(-c2cc3c(-n4cccc4)ncnc3o2)cc1	2	-4	0	+	-54	i
COc1ccccc1-c1ccc([C@@H]2C[C@H]3[C@H](CON3C)CN2C(=O)c2ccc(-c3ccccc3)cc2)cc1	.	-4	-1	i	-17	.
O=C(O)c1ccc(Cn2c(SCc3cc(=O)n4cc(Br)ccc4n3)nc3ccsc3c2=O)cc1	2	-4	5	.	.	.
NCCNC(=O)c1c(NC(=O)c2ccccc2)sc2c1CCCC2	2	-1	-2	+	-36	i
CC(C)NC(=O)c1cc2c(-c3ccc(Cl)cc3)nn(C)c2s1	5	-1	-1	i	-6	.
CC(C)(C)NCC(O)CSc1nc(-c2ccc(C(N)=O)s2)cs1 (stereo not given)	.	9	.	.	.	.
C[C@H]1CC2C3CCC4=CC(=O)C=C[C@]4(C)[C@@]3(F)[C@@H](O)C[C@]2(C)[C@@]1(O)C(=O)COP(=O)(O)O (stereo not given in full)	.	-4	.	.	.	.
COc1ccc(S(=O)(=O)N2CCCC(C(=O)NCCN3CCOCC3)C2)cc1C (stereo not given)	0	3	0	i	-33	.
CC(Oc1cc2oc(=O)c3c(c2cc1Cl)CCC3)C(=O)NCc1cccnc1 (stereo not given)	-3	3	-1	+	-2	i
OC(C1=CC(=Cc2ccncc2)c2ccccc21)c1ccncc1 (stereo not given)	.	-5	-6	i	-9	.
CC1Cc2ccccc2N1c1ncnc2nc[nH]c12 (stereo not given)	4	.	.	+	-64	.
COCCN1Cc2cc(C(=O)OC)c3c(c2C1=O)c1cc(F)ccc1n3S(=O)(=O)c1cccc(C)c1	.	7	-3	.	.	.
Cc1cc(-c2ccccc2)c2nncn2n1	-5	-4	-2	+	0	+
COc1ccc(/C=C\c2cc(OC)c(OC)cc2CC[N+](C)(C)C)cc1OC	1	-3	-2	+	-23	i
O=c1c(Cl)c(N/N=C/c2ccc(Cl)cc2)cnn1-c1ccccc1	1	-6	0	+	-49	i
COc1cc(N)c(C(=O)c2nccc3cc(OC)c(OC)cc23)cc1OC	2	1	-1	i	-4	.
CC(Cc1cccs1)NC(=O)CCCn1nnnc1CN1CCOCC1 (stereo not given)	1	3	1	i	-6	.

Screens: PubChem, several laboratories
